Measured values published in ChEMBL document CHEMBL3272198, “Preparation and in vitro antifungal activities of some quinolizidine derived hemiaminals and beta-tert-amino sulfides” (1976).
Active and inactive are the calls of the source. The calls are words filed in the database; no cut-off is given here.

Legend:
Sporotrichum = assay: Antifungal activity against Sporotrichum schenckii Hektoen & Perkins (1109) at 40 to 80 ug/ml after 2 weeks; assay type: functional, organism-based
In short: (§1)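 Compound in aqueous HOAc/Me2SO was filter-sterilized and mixed into melted (50°) Sabouraud dextrose agar. Agar pH was 7.0-7.5 before addition and 6.0-6.5 after, giving final levels of 10-100 μg/ml. Quadrant plates were center-inoculated with a 2 × 2 mm piece of a 2-week-old mycelial culture, sealed and kept at 25°C. Colony expansion was measured weekly, with solvent and blank controls, in duplicate.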

Trichophyton rubrum = assay: Antifungal activity against Trichophyton rubrum Castellani Sab.1112 at 40 to 80 ug/ml after 2 weeks; assay type: functional, organism-based; in short: as §1
Blastomyces dermatitidis [1] = assay: Antifungal activity against Blastomyces dermatitidis Gilchrist & Stokes isolate 1099 at 1 ug/ml after 2 weeks (reference value: 27 mm); assay type: functional; conditions: Gilchrist & Stokes isolate 1099, 336 h, read-out: DIZ
In short: (§2)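 Mycelial phase grown on Sabouraud dextrose agar at 25°C. Agar pH was set to 6 before the test solution was added and was 5.0-5.5 after. Test solutions contained HOAc and Me2SO, and solvent and blank controls were included. Each quadrant was center-inoculated with a 2 × 2 mm piece of a 2-week-old mycelial culture. Colony diameter was measured weekly for 3 weeks and reported as total increments (mm). Duplicates were run.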

Blastomyces dermatitidis [2] = assay: Antifungal activity against Blastomyces dermatitidis Gilchrist & Stokes isolate 1107 at 1 ug/ml after 2 weeks (reference value: 35 mm); assay type: functional; conditions: Gilchrist & Stokes isolate 1107, 336 h, read-out: DIZ; in short: as §2
Histoplasma capsulatum [3] = assay: Antifungal activity against Histoplasma capsulatum Darling isolate 1098 at 1 ug/ml after 2 weeks (reference value: 21 mm); assay type: functional; conditions: Darling isolate 1098, 336 h, read-out: DIZ
Histoplasma capsulatum [4] = assay: Antifungal activity against Histoplasma capsulatum Darling isolate 1106 at 1 ug/ml after 3 weeks (reference value: 31 mm); assay type: functional; conditions: Darling isolate 1106, 504 h, read-out: DIZ
Histoplasma capsulatum [5] = assay: Antifungal activity against Histoplasma capsulatum Darling isolate 1098 at 1 ug/ml after 3 weeks (reference value: 28 mm); assay type: functional; conditions: Darling isolate 1098, 504 h, read-out: DIZ

Structure (SMILES): C[C@@H]1CC[C@@H](c2ccoc2)N2C(O)[C@@](C)(Sc3ccccc3)CC[C@@H]12 (some centres not stated)
- diameter of the inhibition zone (DIZ) (Sporotrichum): Active
- diameter of the inhibition zone (DIZ) (Trichophyton rubrum): Active

Structure (SMILES): C[C@@H]1[C@H](O)[C@@H](C)/C=C/C=C/C=C/C=C/C=C/C=C/C=C/[C@H](O[C@@H]2O[C@H](C)[C@@H](O)[C@H](N)[C@@H]2O)C[C@@H]2O[C@](O)(C[C@@H](O)C[C@@H](O)[C@H](O)CC[C@@H](O)C[C@@H](O)CC(=O)O[C@H]1C)C[C@H](O)[C@H]2C(=O)O [AMPHOTERICIN B]
- zone of inhibition at 1 µg/mL (Blastomyces dermatitidis [1]): 10 mm
- zone of inhibition at 1 µg/mL (Blastomyces dermatitidis [2]): 19 mm
- zone of inhibition at 1 µg/mL (Histoplasma capsulatum [3]): 19 mm
- zone of inhibition at 1 µg/mL (Histoplasma capsulatum [4]): 24 mm
- zone of inhibition at 1 µg/mL (Histoplasma capsulatum [5]): 28 mm
